High-throughput results: PubChem, several laboratories
ABHD5 PLIN5 PPI = ABHD5-PLIN5 interaction inhibitors, primary screen, cell lysate, split luciferase complementation, luminescence | Split G. princeps luciferase complementation, 4 h | inhibition, % at 4 µM | 360,000 tested, 0.78% active;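 active means inhibition above the mean inhibition across every tested compound plus 3 SD, cut at about 22% in these data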
APOBEC3A inh = APOBEC3A ssDNA deaminase inhibitors, primary screen, selectivity assay for APOBEC3G inhibitor project, biochemical, FAM/TAMRA oligo cleavage fluorescence; AID 493011, 2011; recombinant A3A, FAM/TAMRA ssDNA deamination fluorescence; inhibition, % at 20 µM; DNA dC->dU-editing enzyme APOBEC-3A (Homo sapiens), P31941; 330,000 tested, 0.41% active;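 active means at least 40% inhibition at 20 µM here, with at most 30% in a related deaminase screen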
PRMT1 inh = PRMT1 methyltransferase inhibitors, primary screen, biochemical, fluorescence polarization. Protein arginine N-methyltransferase 1 (Homo sapiens), Q99873. 370,000 tested, 1.3% active. AID 652257, 2013. inhibition, % at 2.79 µM. recombinant PRMT1, activity-based probe fluorescence polarization;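 active means inhibition above about 21% made by adding two undisclosed values, limit read from the data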
NS3 helicase inh = inhibitors of HCV NS3 helicase, primary screen, biochemical, Cy5 molecular beacon fluorescence; AID 1800, 2009; 290,000 tested, 0.56% active; NS3 helicase DNA unwinding; inhibition, % at 10.9 µM;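 active means inhibition above the mean of all tested compounds plus 3 SD, set per campaign, cut at about 35% in these data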
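Test system: hepatitis C virus NS3 helicase domain fragment enzyme. Also added: annealed dual-labelled DNA beacon duplex, ATP-started. Timing: 60 min unwinding reaction at 25 °C after ATP addition. Technique: Cy5 fluorescence. Measure: % inhibition of unwinding.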
core dimer inh = inhibitors of HCV core protein dimerization, primary screen, biochemical, TR-FRET, high-throughput; TR-FRET GST/Flag-core106 dimerization, 1536-well; inhibition, % at 5 µM; 300,000 tested, 0.33% active; AID 1899, 2009;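 active means inhibition above the mean of all tested compounds plus 3 SD, set per screening campaign, cut at about 45% in these data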
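assay system = GST-tagged and Flag-tagged HCV core protein residues 1-106 | controls = unlabelled core106 and no-GST-core106 wells | incubation = compound-protein-antibody incubation 4 h at 22.5 °C | probe or stimulus = Eu donor and XL665 acceptor anti-tag antibodies | read-out = % inhibition based on acceptor/donor emission ratio | signal = TR-FRET 671 and 617 nm emission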
APOBEC3G inh = APOBEC3G DNA deaminase inhibitors, primary screen, biochemical, fluorescence, single-stranded DNA substrate, uHTS; DNA dC->dU-editing enzyme APOBEC-3G (Homo sapiens), Q9HC16; recombinant A3G, ssDNA deamination FAM/TAMRA fluorescence; inhibition, % at 20 µM; 330,000 tested, 0.28% active; AID 493012, 2011;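 active means inhibition of at least 40% at 20 µM, with no more than 30% in the related APOBEC3A deaminase screen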
ABHD5 PLIN5 conf = ABHD5-PLIN5 interaction inhibitors, confirmation, biochemical, luminescence | shares compounds with ABHD5 PLIN5 PPI | 2,200 tested, 67% active | AID 651612, 2012 | inhibition, % at 4 µM; in the data active means inhibition above about 23%
HNF4 counter = HNF4 dimerization inhibitors, counter-screen for ABHD5-PLIN5 interaction inhibitor project, biochemical, split-luciferase complementation, luminescence; shares compounds with ABHD5 PLIN5 PPI; inhibition, % at 4 µM; 2,200 tested, 77% active; AID 651674, 2012;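 active means mean inhibition across replicate wells exceeding the computed hit threshold, cut at about 13% in these data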;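 further: light from luciferase halves that rejoin when HNF4 fusion proteins dimerize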
Target sequence (P41235 whole entry, looked up, the tested form may be a part): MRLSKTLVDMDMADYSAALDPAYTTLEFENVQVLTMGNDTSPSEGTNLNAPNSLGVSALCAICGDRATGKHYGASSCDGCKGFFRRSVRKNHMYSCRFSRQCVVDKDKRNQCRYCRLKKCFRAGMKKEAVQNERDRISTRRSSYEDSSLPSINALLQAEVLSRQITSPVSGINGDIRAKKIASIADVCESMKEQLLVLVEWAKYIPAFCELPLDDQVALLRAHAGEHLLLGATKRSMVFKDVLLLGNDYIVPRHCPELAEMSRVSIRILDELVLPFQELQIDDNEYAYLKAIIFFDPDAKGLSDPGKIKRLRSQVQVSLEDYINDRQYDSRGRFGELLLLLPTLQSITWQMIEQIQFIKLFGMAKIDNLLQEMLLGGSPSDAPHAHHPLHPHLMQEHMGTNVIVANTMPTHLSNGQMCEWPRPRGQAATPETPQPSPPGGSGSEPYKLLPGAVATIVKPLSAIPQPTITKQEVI
Each line names hits and unclear results; the compound was inactive in the other large screens (follow-up assays come after a bar, where shown). The list is not random: actives were taken first. Their share in the collection is about 2.9%.

CC(C)(C)c1ccc(/C=C(\C#N)C(=O)NC2CC2)cc1	ABHD5 PLIN5 PPI 28.2 (no result: NS3 helicase inh) | ABHD5 PLIN5 conf 46.8 | HNF4 counter 34.7
COc1ccc(-c2cnc(C(O)c3ccc(C(C)(C)C)cc3)[nH]2)cc1 (centres undefined)	none (no result: APOBEC3A inh, NS3 helicase inh, core dimer inh, APOBEC3G inh)
CSc1nc2ccccc2cc1/C=C(\C#N)c1cccc(C)c1	ABHD5 PLIN5 PPI 48.6 | ABHD5 PLIN5 conf inactive | HNF4 counter inactive
CCOc1ccc(S(=O)(=O)N(C(=O)c2ccco2)c2cc3sc(=O)oc3c3ccccc23)cc1	ABHD5 PLIN5 PPI 35.1, PRMT1 inh 93.1 | ABHD5 PLIN5 conf inactive | HNF4 counter 34.0
CCCOC(=O)c1cc(-c2ccc(/C=C3/C(=O)N(C)C(=O)C(C#N)=C3C)o2)ccc1Cl	none (no result: PRMT1 inh)
FC(F)(F)c1ccc(-c2nc(=S)[nH][nH]2)cc1	none
N#Cc1c(NC(=O)CN2CCOCC2)oc(-c2ccccc2)c1-c1ccccc1	none
O=C1C(F)=CC(COC(c2ccccc2)(c2ccccc2)c2ccccc2)OC1n1cc(F)c(=O)[nH]c1=O (centres undefined)	ABHD5 PLIN5 PPI 41.7 (no result: APOBEC3A inh, NS3 helicase inh, core dimer inh, APOBEC3G inh) | ABHD5 PLIN5 conf 101.3 | HNF4 counter 96.7
C=C1C(=O)OC2CC1C(O)CC(C)=CCCC(C)=CC(O)CC2C (centres undefined)	ABHD5 PLIN5 PPI 54.5 (no result: APOBEC3A inh, NS3 helicase inh, core dimer inh, APOBEC3G inh) | ABHD5 PLIN5 conf 81.2 | HNF4 counter 61.2
COC(=O)[C@@]1(C)[C@H]2C(=O)N(C)C(=O)[C@H]2[C@H]2CN=C(SCc3ccccc3)N21	none (no result: NS3 helicase inh, core dimer inh)
CCSC1=NC(C)(C)C=C(/C=C/c2ccc(Cl)cc2Cl)N1	ABHD5 PLIN5 PPI 26 | ABHD5 PLIN5 conf 32 | HNF4 counter 33
CCN(CC(=O)NCc1cccs1)CC(=O)Nc1ccccc1C	none (no result: NS3 helicase inh, core dimer inh)
CSC1=NC(C)(C)C=C(/C=C/c2ccc(Cl)cc2)N1	ABHD5 PLIN5 PPI 24 | ABHD5 PLIN5 conf 45 | HNF4 counter 43
Cc1ccc(NC(=O)C2CCN(S(=O)(=O)c3c(C)noc3/C=C/c3ccco3)CC2)nc1	none
COC(=O)c1ccc(Cn2nc(C)c([N+](=O)[O-])c2C)o1	none
CN[C@H]1C[C@H]2c3[nH]c4c(-c5ccc6c(c5)OCO6)cccc4c3CCN2C(=O)[C@H]1[C@H](C)O	none (no result: ABHD5 PLIN5 PPI, APOBEC3A inh, NS3 helicase inh, core dimer inh, APOBEC3G inh)
C=C1C(=O)OC2CC1C(OC(C)=O)CC(C)=CCCC(C)=CCCC2(C)O (centres undefined)	ABHD5 PLIN5 PPI 61.2 (no result: APOBEC3A inh, NS3 helicase inh, core dimer inh, APOBEC3G inh) | ABHD5 PLIN5 conf 83.1 | HNF4 counter 65.5
CN(C)c1ccc(Cc2cc3c(O)ccc(O)c3cc(Cc3ccc(N(C)C)cc3)c2=O)cc1	ABHD5 PLIN5 PPI 87.3, PRMT1 inh 79.4 (no result: APOBEC3A inh, NS3 helicase inh, core dimer inh, APOBEC3G inh) | ABHD5 PLIN5 conf 94.9 | HNF4 counter 47.2
COc1cccc(C(=O)Oc2cc3c4c(c2)C(C)=CC(C)(C)N4C(=O)C3=O)c1	ABHD5 PLIN5 PPI 33 | ABHD5 PLIN5 conf 43 | HNF4 counter 46
CCOC(=O)/C=C1/SCC(=O)N1Cc1ccc(Br)cc1	none (no result: APOBEC3A inh, NS3 helicase inh, core dimer inh, APOBEC3G inh)
CCOC1=C2[C@@H](CN(S(=O)(=O)c3ccc(C)cc3)[C@H]2c2ccc(Cl)cc2)[C@H]2C(=O)N(c3ccccc3)C(=O)[C@H]2C1	none (no result: APOBEC3A inh, NS3 helicase inh, core dimer inh, APOBEC3G inh)
CC1C/C(=C/c2cccn2C)C(=O)/C(=C/c2cccn2C)C1 (centres undefined)	ABHD5 PLIN5 PPI 42.0 | ABHD5 PLIN5 conf inactive | HNF4 counter 53.7
NC(=O)c1cccc(-c2ccnc3c2CC(C(=O)NCc2ccccc2)O3)c1 (centres undefined)	none (no result: APOBEC3A inh, NS3 helicase inh, core dimer inh, APOBEC3G inh)
